Sequences and labels used below:
B1: NELF-E aptamer (parent)
chain: CCCAACGACUGCCGAGCGAGAUUACGCUUGAGCGCCCCACUGAGGAUGCCCACGGGCGAUUGGGGCACGG

In this series the parent is B1. In words: HiTS-RAP. The following applies: with NELF-E (Drosophila). The procedure, abridged:
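Aptamer DNA templates bearing a T7 promoter and a ter site were sequenced on an Illumina GAIIx flowcell. T7 RNA polymerase then transcribed them in situ, and GST-Tus halted transcription over 30 minutes at 37°C. After a 30-minute room-temperature equilibration with NELF-E-mOrange at 0.064 to 1000 nM in HEPES binding buffer, clusters were imaged, using only the first binding curve. Intensities normalised to sequencing intensity were averaged per sequence and fitted with weighted Hill fits to give Kd, retaining only fits whose variance stayed under 1,000,000.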
A word on the Kd: it is the free concentration of one partner at which half of the binding sites on the other are occupied at equilibrium, for simple one-to-one binding. As for CCCAACGACGGCCGAGCGAGAUUACGCUUGAGCGCCCCACUGAGGAUGCCAACGGGCGAUUGGGGCACGG [U10G C51A], the Kd came out at 9.77 nM. In the case of CCCAACGACGGCCGAGCGAGAUUACGCUUGAGCGCCCCACUGAGGAUGCCUACGGGCGAUUGGGGCACGG [U10G C51U], the Kd was 6.95 nM.

In the case of CCCAACGACGGCCGAGCGAGAUUACGCUUGAGCGCCCCACUGAGGAUGCCGACGGGCGAUUGGGGCACGG [U10G C51G], the Kd was 4.43 nM. The result for CCCAACGACGGCCGAGCGAGAUUACGAUUGAGCGCCCCACUGAGGAUGCCCACGGGCGAUUGGGGCACGG [U10G C27A] reads 5.02 nM; that for CCCAACGACGGCCGAGCGAGAUUACGGUUGAGCGCCCCACUGAGGAUGCCCACGGGCGAUUGGGGCACGG [U10G C27G], 4.93 nM. Regarding CCCAACGACGGCCGAGCGAGAUUACGUUUGAGCGCCCCACUGAGGAUGCCCACGGGCGAUUGGGGCACGG [U10G C27U], the Kd was 3.87 nM. The result for CCCAACGACGGCCGAGCGGGAUUACGCUUGAGCGCCCCACUGAGGAUGCCCACGGGCGAUUGGGGCACGG [U10G A19G] reads 5.12 nM; that for CCCAACGACGGCCGAGCGUGAUUACGCUUGAGCGCCCCACUGAGGAUGCCCACGGGCGAUUGGGGCACGG [U10G A19U], 4.96 nM; that for CCCAACGACGGCCGAGCGAGAUUACGCUUGAGCGCCCCACUGAGGAUGCACACGGGCGAUUGGGGCACGG [U10G C50A], 16.6 nM. The figure for CCCAACGACGGCCGAGCGAGAUUACGCUUGAGCGCCCCACUGAGGAUGCUCACGGGCGAUUGGGGCACGG [U10G C50U] is 14 nM; for CCCAACGACGGCCGAGCGAGAUUACGCUUGAGCGCCCCACUGAGGAUGCGCACGGGCGAUUGGGGCACGG [U10G C50G] it is 7.26 nM. CCCAACGACGGCCGAGCGAGAUUACGCUUGAGCGCGCCACUGAGGAUGCCCACGGGCGAUUGGGGCACGG [U10G C36G]: the Kd worked out at 6.55 nM. Regarding CCCAACGACGGCCGAGCGAGAUUACGCUUGAGCGCUCCACUGAGGAUGCCCACGGGCGAUUGGGGCACGG [U10G C36U], the Kd is 6.99 nM.

For the variant CCCAACGACGGCCGAGCGAGAUUACGCUUGAGCGCACCACUGAGGAUGCCCACGGGCGAUUGGGGCACGG [U10G C36A], the Kd came to 9.48 nM. For CCCAACGACGGCCGAGCGAGAUUACGCUUGAGCGUCCCACUGAGGAUGCCCACGGGCGAUUGGGGCACGG [U10G C35U], the dissociation constant (Kd) came to 16.3 nM. The figure for CCCAACGACGGCCGAGCGAGAUUACGCUUGAGCGGCCCACUGAGGAUGCCCACGGGCGAUUGGGGCACGG [U10G C35G] is 6.33 nM; for CCCAACGACGGCCGAGCGAGAUUACGCUUGAGCGACCCACUGAGGAUGCCCACGGGCGAUUGGGGCACGG [U10G C35A] it is 7.32 nM; for CCCAACGACGGCCGAGCGAGAUUACGCUUGAGCGCCCCACUGAGGAUGCCCACGGGCGAUUGGGGCACGG [U10G] it is 4.49 nM.

Consider CCCAACGACCGCCGAGCGAGAUUACGCUUGAGCGCCCCACUGAGGAUGCCCACGGGCGAUAGGGGCACGG [U10C U61A], for which the Kd was found to be 33.1 nM. As for CCCAACGACCGCCGAGCGAGAUUACGCUUGAGCGCCCCACUGAGGAUGCCCACGGGCGAUCGGGGCACGG [U10C U61C], the Kd was 41.4 nM. The result for CCCAACGACGGCCGUGCGAGAUUACGCUUGAGCGCCCCACUGAGGAUGCCCACGGGCGAUUGGGGCACGG [U10G A15U] reads 5.99 nM.

Turning to CCCAACGACGGCCGCGCGAGAUUACGCUUGAGCGCCCCACUGAGGAUGCCCACGGGCGAUUGGGGCACGG [U10G A15C], the dissociation constant (Kd) turned out to be 3.77 nM. For CCCAACGACGGCCGGGCGAGAUUACGCUUGAGCGCCCCACUGAGGAUGCCCACGGGCGAUUGGGGCACGG [U10G A15G], the Kd was determined as 4.72 nM. The figure for CCCAACGACGGCCGAGCGAGAUUACGCUUGAGCGCCCCAUUGAGGAUGCCCACGGGCGAUUGGGGCACGG [U10G C40U] is 63.9 nM. The result for CCCAACGACGGCCGAGCGAGAUUACGCUUGAGCGCCCCAGUGAGGAUGCCCACGGGCGAUUGGGGCACGG [U10G C40G] reads 5.38 nM. On to CCCAACGACGGCCGAGCGAGAUUACGCUUGAGCGCCCAACUGAGGAUGCCCACGGGCGAUUGGGGCACGG [U10G C38A], for which the Kd came out at 39.8 nM. The result for CCCAACGACGGCCGAGCGAGAUUACGCUUGAGCGCCCUACUGAGGAUGCCCACGGGCGAUUGGGGCACGG [U10G C38U] reads 9.49 nM; that for CCCAACGACGGCCGAGCGAGAUUACGCUUGAGCGCCCGACUGAGGAUGCCCACGGGCGAUUGGGGCACGG [U10G C38G], 7 nM. In the case of CCCAACGACGGCCGAGCGAGAUUACGCUUGGGCGCCCCACUGAGGAUGCCCACGGGCGAUUGGGGCACGG [U10G A31G], the Kd worked out at 6.79 nM.

CCCAACGACGGCCGAGCGAGAUUACGCUUGUGCGCCCCACUGAGGAUGCCCACGGGCGAUUGGGGCACGG [U10G A31U]: the Kd was 5.87 nM. Regarding CCCAACGACGGCCGAGCGAGAUUACGCUUGCGCGCCCCACUGAGGAUGCCCACGGGCGAUUGGGGCACGG [U10G A31C], the Kd was determined as 6.21 nM.

Regarding CCCAACGACGGCCGAGAGAGAUUACGCUUGAGCGCCCCACUGAGGAUGCCCACGGGCGAUUGGGGCACGG [U10G C17A], the dissociation constant Kd came out at 5.07 nM. Take CCCAACGACGGCCGAGGGAGAUUACGCUUGAGCGCCCCACUGAGGAUGCCCACGGGCGAUUGGGGCACGG [U10G C17G]: the Kd is 4.78 nM. As to CCCAACGACGGCCGAGUGAGAUUACGCUUGAGCGCCCCACUGAGGAUGCCCACGGGCGAUUGGGGCACGG [U10G C17U], the Kd worked out at 4.88 nM. The result for CCCAACGACGGCCGAGCGAGAUUACGCUUGAGCGCCCCACUGAGGAUGCCCCCGGGCGAUUGGGGCACGG [U10G A52C] reads 5.8 nM.

As for CCCAACGACGGCCGAGCGAGAUUACGCUUGAGCGCCCCACUGAGGAUGCCCUCGGGCGAUUGGGGCACGG [U10G A52U], the Kd worked out at 14.9 nM. Consider CCCAACGACGGCCGAGCGAGAUUACGCUUGAGCGCCCCACUGAGGAUGCCCGCGGGCGAUUGGGGCACGG [U10G A52G], for which the Kd came to 4.22 nM.

As for CCCAACGACGGCCGAGCGAGAUUACGCUUGAGCGCCCCACUGAGGAUGCCCAAGGGCGAUUGGGGCACGG [U10G C53A], the dissociation constant (Kd) came out at 5.46 nM.

The record behind these values is the RNAGym collection of RNA variant scans (doi:10.1038/nmeth.2970).
